Measurements taken from ChEMBL document CHEMBL1156144, “Biaryl ethers as novel non-nucleoside reverse transcriptase inhibitors with improved potency against key mutant viruses” (J Med Chem, 2009).
pIC50, pKi: −log10 of the molar value.

Experiments:
[1] = test system: Human immunodeficiency virus; test: Antiviral activity against wild type HIV H9-3B infected in human MT2 cells assessed as inhibition of viral replication measuring p24 level after 3 days in presence of 50% normal human serum; type: functional; settings: Human immunodeficiency virus 1, H9-3B, 72 h, read-out: CIC95
In short: (§1)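 Multiple-cycle spread assay in MT2 cells with wild-type H9IIIB virus. Cells were infected overnight at moi ≈ 0.01 without compound, washed, then cultured 3 days across varying compound concentrations in RPMI 1640 with 10% FBS or 50% NHS. p24 was measured in supernatants. CIC95 is the lowest concentration inhibiting replication ≥95%, as the geometric mean of ≥2 determinations.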

[2] = Inhibition of RNA-dependent DNA polymerase activity of wild type HIV reverse transcriptase assessed as BrdU incorporation by standard ECL assay; design: species or system Human immunodeficiency virus
In short: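 Purified recombinant wild-type RT polymerase activity was measured using a 500-nt heteropolymeric RNA template and a biotinylated DNA primer. BrdU incorporation was detected with a ruthenylated anti-BrdU antibody by electrochemiluminescence. Ki is the geometric mean of at least two determinations, each within 25% of the mean.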

[3] = test system: Rattus norvegicus; test: AUC in Sprague-Dawley rat at 2 mg/kg, iv; type: ADME, organism-based, Plasma; design: dose 2 mg/kg, route intravenous; settings: in vivo
[4] = Clearance in Sprague-Dawley rat at 2 mg/kg, iv; type: ADME, organism-based; design: dose 2 mg/kg, route intravenous; settings: in vivo
[5] = Volume of distribution in Sprague-Dawley rat at 2 mg/kg, iv; type: ADME, organism-based; design: dose 2 mg/kg, route intravenous; settings: in vivo
[6] = target: Human immunodeficiency virus type 1 reverse transcriptase (Human immunodeficiency virus 1, UniProt Q72547, K103N); test: Inhibition of RNA-dependent DNA polymerase activity of recombinant HIV reverse transcriptase K103N mutant assessed as BrdU incorporation by standard ECL assay
[7] = test system: Human immunodeficiency virus; test: Antiviral activity against HIV with reverse transcriptase K103N mutant infected in human MT2 cells assessed as inhibition of viral replication measuring p24 level after 3 days in presence of 10% fetal bovine serum; type: functional; settings: Human immunodeficiency virus 1, MT2, Serum, 72 h; read-out: CIC95
In short: (§2)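 Multiple-cycle replication (Spread) assay in MT2 cells with H9IIIB-background mutant virus. Cells were infected overnight at moi ≈ 0.01 without compound, washed, then cultured 3 days across a range of compound concentrations in medium with 10% FBS. p24 was measured in supernatants. CIC95 is the lowest concentration inhibiting replication by ≥95%, reported as the geometric mean of ≥2 determinations.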

[8] = Half life in Sprague-Dawley rat at 2 mg/kg, iv; type: ADME, organism-based; design: dose 2 mg/kg, route intravenous; settings: in vivo
[9] = test system: Human immunodeficiency virus; test: Antiviral activity against wild type HIV H9-3B infected in human MT2 cells assessed as inhibition of viral replication measuring p24 level after 3 days in presence of 10% fetal bovine serum; type: functional; settings: Human immunodeficiency virus 1, MT2, Serum; read-out: CIC95; in short: as §1
[10] = test system: Human immunodeficiency virus; test: Antiviral activity against HIV with reverse transcriptase Y181C mutant infected in human MT2 cells assessed as inhibition of viral replication measuring p24 level after 3 days in presence of 10% fetal bovine serum; type: functional; settings: Human immunodeficiency virus 1, MT2, Serum, 72 h; read-out: CIC95; in short: as §2
[11] = test system: Human immunodeficiency virus; test: Antiviral activity against HIV with reverse transcriptase K103N/Y181C double mutant infected in human MT2 cells assessed as inhibition of viral replication measuring p24 level after 3 days in presence of 10% fetal bovine serum; type: functional; settings: Human immunodeficiency virus 1, MT2, Serum, 72 h; read-out: CIC95; in short: as §2
[12] = test system: Human immunodeficiency virus; test: Antiviral activity against HIV with reverse transcriptase K101E/G190A double mutant assessed as inhibition of viral replication; type: functional, organism-based; settings: Human immunodeficiency virus 1
[13] = test system: Human immunodeficiency virus; test: Antiviral activity against HIV with reverse transcriptase K103N/Y181C double mutant assessed as inhibition of viral replication relative to wild type; type: functional
[14] = test system: Human immunodeficiency virus; test: Antiviral activity against HIV with reverse transcriptase Y181C/G190A double mutant assessed as inhibition of viral replication; type: functional, organism-based; settings: Human immunodeficiency virus 1
[15] = test system: Human immunodeficiency virus; test: Antiviral activity against HIV with reverse transcriptase K103N mutant assessed as inhibition of viral replication relative to wild type; type: functional
[16] = test system: Human immunodeficiency virus; test: Antiviral activity against HIV with reverse transcriptase K103N/G190A double mutant assessed as inhibition of viral replication relative to wild type; type: functional
[17] = test system: Human immunodeficiency virus; test: Antiviral activity against HIV with reverse transcriptase G190A mutant assessed as inhibition of viral replication relative to wild type; type: functional
[18] = test system: Human immunodeficiency virus; test: Antiviral activity against HIV with reverse transcriptase G190A mutant assessed as inhibition of viral replication; type: functional, organism-based; settings: Human immunodeficiency virus 1
[19] = test system: Human immunodeficiency virus; test: Antiviral activity against HIV with reverse transcriptase Y181C mutant assessed as inhibition of viral replication relative to wild type; type: functional
[20] = test system: Human immunodeficiency virus; test: Antiviral activity against HIV with reverse transcriptase V106A/G190A/F227L mutant assessed as inhibition of viral replication; type: functional, organism-based; settings: Human immunodeficiency virus 1
[21] = test system: Human immunodeficiency virus; test: Antiviral activity against HIV with reverse transcriptase K103N/Y181C/G190A mutant assessed as inhibition of viral replication relative to wild type; type: functional
[22] = test system: Human immunodeficiency virus; test: Antiviral activity against HIV with reverse transcriptase Y188L mutant assessed as inhibition of viral replication; type: functional, organism-based; settings: Human immunodeficiency virus 1
[23] = test system: Human immunodeficiency virus; test: Antiviral activity against HIV with reverse transcriptase L100I/K103N double mutant assessed as inhibition of viral replication relative to wild type; type: functional
[24] = test system: Human immunodeficiency virus; test: Antiviral activity against HIV with reverse transcriptase CNDO mutant assessed as inhibition of viral replication; type: functional, organism-based; settings: Human immunodeficiency virus 1
[25] = test system: Human immunodeficiency virus; test: Antiviral activity against HIV with reverse transcriptase K103N/P225H double mutant assessed as inhibition of viral replication relative to wild type; type: functional
[26] = test system: Human immunodeficiency virus; test: Antiviral activity against HIV with reverse transcriptase K103N/P225H double mutant assessed as inhibition of viral replication; type: functional, organism-based; settings: Human immunodeficiency virus 1
[27] = test system: Human immunodeficiency virus; test: Antiviral activity against HIV with reverse transcriptase K103N/Y181C/G190A mutant assessed as inhibition of viral replication; type: functional, organism-based; settings: Human immunodeficiency virus 1
[28] = test system: Human immunodeficiency virus; test: Antiviral activity against HIV with reverse transcriptase MDRC4 mutant assessed as inhibition of viral replication relative to wild type; type: functional
[29] = test system: Human immunodeficiency virus; test: Antiviral activity against HIV with reverse transcriptase CNDO mutant assessed as inhibition of viral replication relative to wild type; type: functional
[30] = test system: Human immunodeficiency virus; test: Antiviral activity against HIV with reverse transcriptase MDRC4 mutant assessed as inhibition of viral replication; type: functional, organism-based; settings: Human immunodeficiency virus 1
[31] = test system: Human immunodeficiency virus; test: Antiviral activity against HIV with reverse transcriptase K101E/Y181C/G190A mutant assessed as inhibition of viral replication relative to wild type; type: functional
[32] = test system: Human immunodeficiency virus; test: Antiviral activity against HIV with reverse transcriptase K103N/Y181C double mutant assessed as inhibition of viral replication; type: functional, organism-based; settings: Human immunodeficiency virus 1
[33] = test system: Human immunodeficiency virus; test: Antiviral activity against HIV with reverse transcriptase V106A/G190A/F227L mutant assessed as inhibition of viral replication relative to wild type; type: functional
[34] = test system: Human immunodeficiency virus; test: Antiviral activity against HIV with reverse transcriptase G190S mutant assessed as inhibition of viral replication relative to wild type; type: functional
[35] = test system: Human immunodeficiency virus; test: Antiviral activity against HIV with reverse transcriptase K103N mutant assessed as inhibition of viral replication; type: functional, organism-based; settings: Human immunodeficiency virus 1
[36] = test system: Human immunodeficiency virus; test: Antiviral activity against HIV with reverse transcriptase Y188L mutant assessed as inhibition of viral replication relative to wild type; type: functional
[37] = test system: Human immunodeficiency virus; test: Antiviral activity against HIV with reverse transcriptase K103N/G190A double mutant assessed as inhibition of viral replication; type: functional, organism-based; settings: Human immunodeficiency virus 1
[38] = test system: Human immunodeficiency virus; test: Antiviral activity against HIV with reverse transcriptase L100I/K103N double mutant assessed as inhibition of viral replication; type: functional, organism-based; settings: Human immunodeficiency virus 1
[39] = test system: Human immunodeficiency virus; test: Antiviral activity against HIV with reverse transcriptase K101E/Y181C/G190A mutant assessed as inhibition of viral replication; type: functional, organism-based; settings: Human immunodeficiency virus 1
[40] = test system: Human immunodeficiency virus; test: Antiviral activity against HIV with reverse transcriptase L100I mutant assessed as inhibition of viral replication relative to wild type; type: functional
[41] = test system: Human immunodeficiency virus; test: Antiviral activity against HIV with reverse transcriptase L100I mutant assessed as inhibition of viral replication; type: functional, organism-based; settings: Human immunodeficiency virus 1
[42] = test system: Human immunodeficiency virus; test: Antiviral activity against HIV with reverse transcriptase K101E/G190A double mutant assessed as inhibition of viral replication relative to wild type; type: functional
[43] = test system: Human immunodeficiency virus; test: Antiviral activity against HIV with reverse transcriptase Y181C mutant assessed as inhibition of viral replication; type: functional, organism-based; settings: Human immunodeficiency virus 1
[44] = test system: Human immunodeficiency virus; test: Antiviral activity against HIV with reverse transcriptase Y181C/G190A double mutant assessed as inhibition of viral replication relative to wild type; type: functional
[45] = test system: Human immunodeficiency virus; test: Antiviral activity against HIV with reverse transcriptase G190S mutant assessed as inhibition of viral replication; type: functional, organism-based; settings: Human immunodeficiency virus 1

CNc1ccc2c(COc3ccc(Cl)c(Oc4cc(Cl)cc(C#N)c4)c3)noc2n1
IC95 [1]: 0.103 µM
pKi [2]: 9.52
AUC [3]: 0.8 µM
clearance [4]: 24.6 mL/min/kg
Vd [5]: 2 L/kg
pKi [6]: 9.05
IC95 [7]: 0.309 µM
half-life [8]: 2 h
IC95 [9]: 0.103 µM

CN(C)c1ccc2c(COc3ccc(Cl)c(Oc4cc(Cl)cc(C#N)c4)c3)noc2n1
IC95 [1]: 0.309 µM
pKi [2]: 9.52
pKi [6]: 9.05
IC95 [7]: 0.309 µM
IC95 [9]: 0.103 µM

N#Cc1cc(Cl)cc(Oc2cc(OCc3noc4nc(N5CCCCC5)ccc34)ccc2Cl)c1
pKi [2]: 8.66
IC95 [10]: > 8.33 µM
pKi [6]: 8.14
IC95 [7]: > 8.33 µM
IC95 [9]: > 8.33 µM

Cc1cc(OCc2n[nH]c3ncccc23)cc(Oc2cc(Cl)cc(C#N)c2)c1Cl
IC95 [11]: 0.278 µM
IC95 [1]: 0.103 µM
pKi [2]: 9.40
IC95 [10]: 0.031 µM
pKi [6]: 8.72
IC95 [7]: 0.103 µM
IC95 [9]: 0.011 µM

N#Cc1cc(Cl)cc(Oc2cc(OCc3noc4nc(N5CCNCC5)ccc34)ccc2Cl)c1
IC95 [11]: 0.833 µM
IC95 [1]: 0.309 µM
pKi [2]: 8.77
IC95 [10]: 0.833 µM
pKi [6]: 8.52
IC95 [7]: 0.103 µM
IC95 [9]: 0.033 µM

N#Cc1cc(Cl)cc(Oc2cc(OCc3noc4nc(N)ccc34)ccc2Cl)c1
IC95 [11]: 0.278 µM
IC95 [1]: 0.034 µM
pKi [2]: 9.52
AUC [3]: 0.8 µM
clearance [4]: 93.4 mL/min/kg
Vd [5]: 44.7 L/kg
IC95 [10]: 0.093 µM
pKi [6]: 9.40
IC95 [7]: 0.034 µM
half-life [8]: 5.8 h
IC95 [9]: 0.011 µM

N#Cc1cc(Cl)cc(Oc2cc(OCc3noc4ncccc34)ccc2Cl)c1
IC95 [11]: 0.278 µM
IC95 [1]: 0.103 µM
pKi [2]: 8.80
IC95 [10]: 0.093 µM
pKi [6]: 8.68
IC95 [7]: 0.103 µM
IC95 [9]: 0.019 µM

N#Cc1cc(Cl)cc(Oc2cc(OCc3n[nH]c4ncccc34)cc(F)c2Cl)c1
IC95 [11]: 0.093 µM
IC95 [1]: 0.059 µM
pKi [2]: 9.30
IC95 [10]: 0.031 µM
pKi [6]: 9.05
IC95 [7]: 0.011 µM
IC95 [9]: 0.016 µM

N#Cc1cc(Cl)cc(Oc2ccc(Cl)c(OCc3n[nH]c4ncccc34)c2)c1
IC95 [1]: > 8.3 µM
pKi [2]: 7.77
pKi [6]: 6.85
IC95 [7]: > 8.3 µM
IC95 [9]: > 8.3 µM

O=C1Nc2ccc(Cl)cc2[C@@](C#CC2CC2)(C(F)(F)F)O1 [EFAVIRENZ]
pIC50 [12]: 7.76
fold change (FC) [13]: 55.6
pIC50 [14]: 8.11
fold change (FC) [15]: 33.6
fold change (FC) [16]: 281.4
fold change (FC) [17]: 7.2
pIC50 [18]: 8.44
fold change (FC) [19]: 2.2
pIC50 [20]: < 6.30
fold change (FC) [21]: >454
pIC50 [22]: 6.91
fold change (FC) [23]: >454
pIC50 [24]: 9.30
fold change (FC) [25]: 306.2
pIC50 [26]: 6.82
pIC50 [27]: < 6.30
fold change (FC) [28]: 16
fold change (FC) [29]: 1
pIC50 [30]: 8.10
fold change (FC) [31]: 213
pIC50 [32]: 7.56
fold change (FC) [33]: >454
fold change (FC) [34]: 229
pIC50 [35]: 7.77
fold change (FC) [36]: 248.6
pIC50 [37]: 6.85
pIC50 [38]: < 6.30
pIC50 [39]: 6.97
fold change (FC) [40]: 42
pIC50 [41]: 7.68
fold change (FC) [42]: 34.8
pIC50 [43]: 8.96
fold change (FC) [44]: 15.4
pIC50 [45]: 6.94
